One block for each compound: values may come before it.
Tests used:
[1] = target: T1, Epidermal growth factor receptor (Homo sapiens, UniProt P00533); assay: In vitro inhibition of intrinsic tyrosine protein kinase activity of the Epidermal growth factor receptor using […]
Procedure, shortened: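 Enzyme source was ER 22 membranes purified on 32% sucrose. Reaction buffer: 20 mM Hepes pH 7.4, 1 mM MnCl2, 0.1 mg/mL BSA, 100 ng/mL EGF. Receptor was preincubated with EGF for 10 min at room temperature, then inhibitor was added. It was stopped with TCA; supernatant was spotted on phosphocellulose paper, washed in phosphoric acid and counted by scintillation.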

[2] = target: T1, Epidermal growth factor receptor; details: 10 uM
[3] = target: T1, Epidermal growth factor receptor; details: 5 uM
[4] = target: T1, Epidermal growth factor receptor; details: 10 uM; remark: listed apart in the source
[5] = target: T1, Epidermal growth factor receptor; details: 5 uM; remark: listed apart in the source
[6] = target: T1, Epidermal growth factor receptor; details: 10 uM; remark: listed apart in the source
[7] = target: T1, Epidermal growth factor receptor; details: 1.25 uM
[8] = target: T1, Epidermal growth factor receptor; assay: Inhibition of Epidermal growth factor receptor activity against […] at 10 uM
[9] = target: T1, Epidermal growth factor receptor; details: 10 uM; remark: listed apart in the source

T1 sequence (P00533 whole entry): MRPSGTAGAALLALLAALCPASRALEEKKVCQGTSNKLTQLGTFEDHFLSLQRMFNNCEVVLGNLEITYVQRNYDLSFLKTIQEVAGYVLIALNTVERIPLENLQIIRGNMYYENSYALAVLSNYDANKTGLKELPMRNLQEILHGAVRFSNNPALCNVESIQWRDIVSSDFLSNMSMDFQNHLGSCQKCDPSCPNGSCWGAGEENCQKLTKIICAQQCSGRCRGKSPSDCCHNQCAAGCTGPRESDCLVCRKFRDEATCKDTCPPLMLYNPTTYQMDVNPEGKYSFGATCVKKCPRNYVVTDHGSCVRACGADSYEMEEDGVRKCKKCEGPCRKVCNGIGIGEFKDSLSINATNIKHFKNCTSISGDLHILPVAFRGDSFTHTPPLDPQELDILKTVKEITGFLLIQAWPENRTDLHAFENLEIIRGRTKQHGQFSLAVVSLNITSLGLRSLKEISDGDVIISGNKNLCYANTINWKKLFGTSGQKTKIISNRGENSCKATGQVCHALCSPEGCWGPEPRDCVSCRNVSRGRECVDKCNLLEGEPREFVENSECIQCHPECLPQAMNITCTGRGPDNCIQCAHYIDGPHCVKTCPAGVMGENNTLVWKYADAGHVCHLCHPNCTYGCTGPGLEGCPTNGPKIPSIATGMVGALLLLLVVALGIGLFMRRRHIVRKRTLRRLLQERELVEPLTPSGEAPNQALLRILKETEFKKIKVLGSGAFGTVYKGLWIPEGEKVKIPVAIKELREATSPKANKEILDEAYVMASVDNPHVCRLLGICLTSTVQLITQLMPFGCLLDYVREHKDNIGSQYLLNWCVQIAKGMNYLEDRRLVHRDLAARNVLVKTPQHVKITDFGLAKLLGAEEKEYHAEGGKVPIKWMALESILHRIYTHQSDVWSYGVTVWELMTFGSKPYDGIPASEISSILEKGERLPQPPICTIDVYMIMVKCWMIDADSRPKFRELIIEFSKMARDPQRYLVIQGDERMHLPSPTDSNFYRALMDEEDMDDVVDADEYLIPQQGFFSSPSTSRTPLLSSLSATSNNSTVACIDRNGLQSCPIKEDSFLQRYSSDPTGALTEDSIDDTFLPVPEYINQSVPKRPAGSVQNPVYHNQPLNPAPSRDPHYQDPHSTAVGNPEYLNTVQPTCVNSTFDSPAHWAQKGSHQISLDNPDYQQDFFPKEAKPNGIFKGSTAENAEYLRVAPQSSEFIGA

SMILES: COC(=O)c1ccc(-c2cccc(-c3ccccc3)c2O)cc1
- IC50 [1]: > 20 µM

SMILES: COCOc1cc(-c2ccccc2)ccc1-c1ccc(C(=O)NCc2ccccc2)cc1
- IC50 [1]: > 1 µM

SMILES: CC(COC(=O)c1ccc(-c2cc(O)cc(C(C)(C)C)c2)cc1)CC(C)(C)C (stereo not drawn)
- inhibition [2]: 10%

SMILES: COCOc1c(-c2ccccc2)cccc1-c1ccc(C(=O)OCC(C)CC(C)(C)C)cc1 (stereo not drawn)
- inhibition [4]: 16%

SMILES: O=C(O)c1ccc(-c2cc(O)cc(-c3ccccc3)c2)cc1
- inhibition [2]: 9%

SMILES: CC(COC(=O)c1ccc(-c2ccc(-c3ccccc3)cc2O)cc1)CC(C)(C)C (stereo not drawn)
- inhibition [3]: 27%
- inhibition [4]: 3%

SMILES: CC(C)(C)c1cc(O)cc(-c2ccc(C(=O)NCc3ccccc3)cc2)c1
- IC50 [1]: > 5 µM

SMILES: CC(C)(C)c1cc(O)cc(-c2ccc(C(=O)O)cc2)c1
- IC50 [1]: > 50 µM

SMILES: CC(COC(=O)c1ccc(-c2cc(O)cc(-c3ccccc3)c2)cc1)CC(C)(C)C (stereo not drawn)
- inhibition [2]: 15%

SMILES: COCOc1cc(-c2ccccc2)ccc1-c1ccc(C(=O)O)cc1
- inhibition [4]: 8%

SMILES: CC(C)(C)c1cc(O)cc(-c2ccc(CO)cc2)c1
- IC50 [1]: > 10 µM
- inhibition [6]: 21%

SMILES: COC(=O)c1ccc(-c2ccc(-c3ccccc3)cc2O)cc1
- IC50 [1]: 14 µM
- inhibition [7]: 41%

SMILES: O=C(NCc1ccccc1)c1ccc(-c2cccc(-c3ccccc3)c2O)cc1
- IC50 [1]: > 5 µM

SMILES: CC(COC(=O)c1ccc(-c2cccc(-c3ccccc3)c2O)cc1)CC(C)(C)C (stereo not drawn)
- inhibition [4]: 11%

SMILES: CC(C)(C)c1ccc(-c2ccc(C(=O)NCc3ccccc3)cc2)c(O)c1
- IC50 [1]: > 5 µM
- inhibition [9]: 57%

SMILES: O=C(NCc1ccccc1)c1ccc(-c2ccc(-c3ccccc3)cc2O)cc1
- IC50 [1]: > 1 µM

SMILES: O=C(NCc1ccccc1)c1ccc(-c2cc(O)cc(-c3ccccc3)c2)cc1
- inhibition [2]: 5%

More lines, now with the values ahead:

- IC50 [1]: > 10 µM
SMILES: CC(C)(C)c1ccc(-c2ccc(C(=O)O)cc2)c(O)c1

- inhibition [3]: 25%
- inhibition [2]: 3%
SMILES: CC(COC(=O)c1ccc(-c2ccc(C(C)(C)C)cc2O)cc1)CC(C)(C)C (stereo not drawn)

- IC50 [1]: > 5 µM
- inhibition [5]: 47%
SMILES: COCOc1cc(C(C)(C)C)ccc1-c1ccc(C(=O)NCc2ccccc2)cc1

- inhibition [2]: 6%
SMILES: COC(=O)c1ccc(-c2ccc(C(C)(C)C)cc2O)cc1

- inhibition [4]: 2%
SMILES: COCOc1cc(-c2ccccc2)ccc1-c1ccc(C(=O)OC)cc1

- IC50 [1]: > 10 µM
SMILES: COC(=O)c1ccc(-c2cc(O)cc(C(C)(C)C)c2)cc1

- IC50 [8]: > 10 µM
SMILES: COCOc1cc(C(C)(C)C)ccc1-c1ccc(C(=O)OC)cc1

- IC50 [1]: > 50 µM
SMILES: COCOc1cc(C(C)(C)C)ccc1-c1ccc(C(=O)OCC(C)CC(C)(C)C)cc1 (stereo not drawn)

- inhibition [3]: 10%
- IC50 [1]: > 20 µM
SMILES: COCOc1cc(-c2ccccc2)ccc1-c1ccc(C(=O)OCC(C)CC(C)(C)C)cc1 (stereo not drawn)

From ChEMBL document CHEMBL1128699, “Inhibition of the EGF-stimulated cellular proliferation of ER 22 cells by hydroxybiphenyl derivatives” (J Med Chem, 1995)
